# The M2OR odorant receptor database
# Legend:
# Settings in all cases: stereoisomer not certain
# UniProt L7MU75 = target: T1, UniProt L7MU75
# T1 sequence (whole entry): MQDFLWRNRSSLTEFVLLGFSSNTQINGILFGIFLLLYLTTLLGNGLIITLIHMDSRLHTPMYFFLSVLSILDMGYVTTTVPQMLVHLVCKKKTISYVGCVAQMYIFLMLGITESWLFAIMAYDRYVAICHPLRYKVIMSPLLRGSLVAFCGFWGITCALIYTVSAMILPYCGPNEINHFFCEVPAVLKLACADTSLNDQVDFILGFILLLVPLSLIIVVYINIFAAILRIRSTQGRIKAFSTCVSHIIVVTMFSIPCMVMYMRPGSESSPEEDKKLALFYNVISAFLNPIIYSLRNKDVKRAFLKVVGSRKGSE
# Method in brief: (§1)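 Transient luciferase assays in mammalian cell lines were common, though methods varied by source. The values come from published papers and their supplementary material, with extra details from the original authors when needed. Responsive refers to a measured signal the original authors judged statistically different from baseline, and non-responsive (inactive) to the remainder.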
# UniProt L7N210 = target: T2, UniProt L7N210
# T2 sequence (whole entry): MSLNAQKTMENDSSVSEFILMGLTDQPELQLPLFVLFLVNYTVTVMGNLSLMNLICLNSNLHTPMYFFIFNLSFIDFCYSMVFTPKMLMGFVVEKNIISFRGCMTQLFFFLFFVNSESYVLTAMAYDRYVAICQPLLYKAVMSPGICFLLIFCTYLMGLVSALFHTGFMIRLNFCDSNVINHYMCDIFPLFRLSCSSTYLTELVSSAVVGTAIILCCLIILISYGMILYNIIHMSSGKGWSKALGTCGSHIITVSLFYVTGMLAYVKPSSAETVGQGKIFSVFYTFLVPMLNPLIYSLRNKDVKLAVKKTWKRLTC
# Method in brief: as §1
# UniProt Q3KPB0 = target: T3, UniProt Q3KPB0
# T3 sequence (whole entry): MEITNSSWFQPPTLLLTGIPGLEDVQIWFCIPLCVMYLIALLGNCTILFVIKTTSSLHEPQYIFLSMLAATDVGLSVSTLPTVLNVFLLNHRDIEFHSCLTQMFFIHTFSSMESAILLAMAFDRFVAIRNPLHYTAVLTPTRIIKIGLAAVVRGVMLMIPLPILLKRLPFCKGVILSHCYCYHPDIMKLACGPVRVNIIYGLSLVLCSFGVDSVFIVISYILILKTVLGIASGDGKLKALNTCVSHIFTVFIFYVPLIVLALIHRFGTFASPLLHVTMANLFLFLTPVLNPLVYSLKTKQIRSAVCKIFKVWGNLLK
# Method in brief: as §1
# UniProt Q3U0P3 = target: T4, UniProt Q3U0P3
# T4 sequence (whole entry): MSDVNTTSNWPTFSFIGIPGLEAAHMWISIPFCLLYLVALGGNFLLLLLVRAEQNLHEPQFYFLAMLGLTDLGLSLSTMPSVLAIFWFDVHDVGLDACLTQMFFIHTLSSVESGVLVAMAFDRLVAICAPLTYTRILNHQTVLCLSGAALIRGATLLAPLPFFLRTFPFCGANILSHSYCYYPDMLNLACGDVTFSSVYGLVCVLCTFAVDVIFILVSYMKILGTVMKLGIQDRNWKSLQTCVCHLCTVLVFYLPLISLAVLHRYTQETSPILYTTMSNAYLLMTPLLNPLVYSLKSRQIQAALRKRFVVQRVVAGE
# Method in brief: as §1
# UniProt Q7TQU8 = target: T5, UniProt Q7TQU8
# T5 sequence (whole entry): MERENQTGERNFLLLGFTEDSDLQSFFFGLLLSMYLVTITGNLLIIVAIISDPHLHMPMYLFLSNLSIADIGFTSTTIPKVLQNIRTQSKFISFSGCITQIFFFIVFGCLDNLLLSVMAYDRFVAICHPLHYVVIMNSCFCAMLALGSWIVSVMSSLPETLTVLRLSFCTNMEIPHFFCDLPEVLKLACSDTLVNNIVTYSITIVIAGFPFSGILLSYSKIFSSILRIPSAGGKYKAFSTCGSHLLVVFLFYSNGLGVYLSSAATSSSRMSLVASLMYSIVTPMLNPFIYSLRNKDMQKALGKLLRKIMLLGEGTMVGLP
# Method in brief: as §1
# UniProt Q7TQV4 = target: T6, UniProt Q7TQV4
# T6 sequence (whole entry): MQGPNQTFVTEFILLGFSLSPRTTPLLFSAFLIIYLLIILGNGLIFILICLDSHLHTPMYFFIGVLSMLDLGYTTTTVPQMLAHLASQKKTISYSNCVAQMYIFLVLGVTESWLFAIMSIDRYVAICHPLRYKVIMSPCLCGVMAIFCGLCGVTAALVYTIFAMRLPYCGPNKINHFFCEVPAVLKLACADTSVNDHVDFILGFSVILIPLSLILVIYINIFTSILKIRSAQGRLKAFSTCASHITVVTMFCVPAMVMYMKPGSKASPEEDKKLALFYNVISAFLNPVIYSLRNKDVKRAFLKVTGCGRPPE
# Method in brief: as §1
# 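Further: active if original authors judged signal statistically different from baseline.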
Compound,odorant receptor agonist call (UniProt L7MU75),odorant receptor agonist call (UniProt L7N210),odorant receptor agonist call (UniProt Q3KPB0),odorant receptor agonist call (UniProt Q3U0P3),odorant receptor agonist call (UniProt Q7TQU8),odorant receptor agonist call (UniProt Q7TQV4)
C=C(C)C1CCC(C)C(O)C1 (stereo unspecified),inactive,inactive,inactive,inactive,inactive,
CCCCCOC(=O)CC,inactive,inactive,inactive,inactive,inactive,
CCCCCC(=Cc1ccccc1)C(OC)OC,inactive,inactive,inactive,inactive,inactive,
CCCC(C)C(=O)OCC (stereo unspecified),inactive,inactive,inactive,inactive,inactive,
C=CC(=C)CCC=C(C)C,inactive,inactive,inactive,inactive,inactive,
C1CCOC1,inactive,inactive,inactive,inactive,inactive,
CCCCC=O,inactive,inactive,inactive,inactive,inactive,
CCCCCC(C)O (stereo unspecified),inactive,inactive,inactive,inactive,inactive,
CCCCCCCCOC=O,inactive,inactive,inactive,inactive,inactive,
C=C(C)C1CC=C(C)CC1 (stereo unspecified),inactive,inactive,inactive,inactive,inactive,
O=C([O-])CCCCCCC(=O)[O-].[H+].[H+],inactive,inactive,inactive,inactive,inactive,
CC1(C)CC(=O)CC(=O)C1,inactive,inactive,inactive,inactive,inactive,
CCSSCC,inactive,inactive,inactive,inactive,inactive,
CCCCCOC(=O)CCC,inactive,inactive,inactive,inactive,inactive,
CCc1ccccc1O,inactive,inactive,inactive,inactive,inactive,
Cc1ccccc1OC(=O)C(C)C,inactive,inactive,inactive,inactive,inactive,
CCc1ccc(O)cc1,inactive,active,inactive,inactive,inactive,
CCCCCCC(C=O)=Cc1ccccc1,inactive,inactive,inactive,inactive,inactive,
CCCCCCCCC=CC=O,inactive,inactive,inactive,inactive,inactive,
Cc1c(C)c(C)c(C=O)c(C)c1C,inactive,active,inactive,inactive,inactive,
CCSCC,inactive,inactive,inactive,inactive,inactive,
CCCCCC=CCCC=O,inactive,inactive,inactive,inactive,inactive,

Compound,odorant receptor agonist call (UniProt L7MU75),odorant receptor agonist call (UniProt L7N210),odorant receptor agonist call (UniProt Q3KPB0),odorant receptor agonist call (UniProt Q3U0P3),odorant receptor agonist call (UniProt Q7TQU8),odorant receptor agonist call (UniProt Q7TQV4)
OCCCCCCCCCO,inactive,inactive,inactive,inactive,inactive,
CC(CC=O)CCCC(C)(C)O (stereo unspecified),inactive,inactive,inactive,inactive,inactive,
C=CC(=O)CCCCC,inactive,inactive,inactive,inactive,inactive,
C=C(C)C1CCC2(C)OC2C1 (stereo unspecified),inactive,inactive,inactive,inactive,inactive,
CC(C)=C1CCC(C)CC1=O (stereo unspecified),inactive,inactive,inactive,inactive,inactive,
CCOC(=O)C(C)CC (stereo unspecified),inactive,inactive,inactive,inactive,inactive,
CSSCc1ccco1,inactive,inactive,inactive,inactive,inactive,
CCCCCCC(=O)OCCCC,inactive,inactive,inactive,inactive,inactive,
CCC(C)O (stereo unspecified),inactive,inactive,inactive,inactive,inactive,
CC=C(C)C=O,inactive,inactive,inactive,inactive,inactive,
CCCCCCCOC(=O)C(C)C,inactive,inactive,inactive,inactive,inactive,
CC=Cc1ccc(OC)cc1,inactive,inactive,inactive,inactive,inactive,
CCCCCCCCCCCO,inactive,inactive,inactive,inactive,inactive,
CC(C)=CCCC(C)=CCOC(=O)C(C)C,inactive,inactive,inactive,inactive,inactive,
C1CCOCC1,inactive,inactive,inactive,inactive,inactive,
CCCCCCC=CC=O,inactive,inactive,inactive,inactive,inactive,
O=C(O)CCCCCCCCC(=O)O,inactive,inactive,inactive,inactive,inactive,
OCCc1ccccc1,inactive,inactive,inactive,inactive,inactive,
C=CC(=C)CCC=C(C)CCC=C(C)C,inactive,inactive,inactive,inactive,inactive,
CC(=O)C=CC1=C(C)CCCC1(C)C,inactive,inactive,inactive,inactive,inactive,
CCCCCCCCCCOC(C)=O,inactive,inactive,inactive,inactive,inactive,
CCN(CC)CC,inactive,inactive,inactive,inactive,inactive,

Compound,odorant receptor agonist call (UniProt L7MU75),odorant receptor agonist call (UniProt L7N210),odorant receptor agonist call (UniProt Q3KPB0),odorant receptor agonist call (UniProt Q3U0P3),odorant receptor agonist call (UniProt Q7TQU8),odorant receptor agonist call (UniProt Q7TQV4)
CCCCCCO,inactive,inactive,inactive,inactive,inactive,inactive
CCCCCCOC(C)=O,inactive,inactive,inactive,inactive,inactive,inactive
CCC=CCCCCC=O,inactive,inactive,inactive,inactive,inactive,
CCCCCCCCCCO,inactive,inactive,inactive,inactive,inactive,inactive
CC(C)=CCCC(C)=CCO,inactive,inactive,inactive,inactive,inactive,inactive
CCCCCC(=O)CC,inactive,inactive,inactive,inactive,inactive,inactive
CCCCCC=O,inactive,inactive,inactive,inactive,inactive,inactive
CCCCCCC(C)=O,inactive,inactive,inactive,inactive,inactive,inactive
CC(=O)Oc1ccccc1,inactive,inactive,inactive,inactive,inactive,inactive
CC12CCC(CC1=O)C2(C)C (stereo unspecified),inactive,inactive,inactive,inactive,inactive,inactive
CCCCCCCC(C)=O,inactive,inactive,inactive,inactive,inactive,inactive
CCCCCCCCCO,inactive,inactive,inactive,inactive,inactive,inactive
CC(=O)OCC=C(C)C,inactive,inactive,inactive,inactive,inactive,active
CCCCCCCCC(=O)O,inactive,inactive,inactive,inactive,inactive,inactive
CCOC(=O)C(C)C,inactive,inactive,inactive,inactive,inactive,inactive
CCCCCCCCCC(=O)[O-].[H+],inactive,inactive,inactive,inactive,inactive,inactive
COc1ccccc1,inactive,inactive,inactive,inactive,inactive,
CC(C)CCN,inactive,inactive,inactive,inactive,inactive,
c1ccc2ncccc2c1,active,active,inactive,inactive,inactive,
CC(=O)OCc1ccccc1,inactive,inactive,inactive,inactive,inactive,inactive
CC1CCC(C(C)C)C(=O)C1 (stereo unspecified),inactive,inactive,inactive,inactive,inactive,
